Consider 2 molecules from ChEMBL document CHEMBL1121364, “Nucleoside conjugates as potential antitumor agents. 3. Synthesis and antitumor activity of 1-(beta-D-arabinofuranosyl)cytosine conjugates of corticosteroids” (1980).

Assay [1] relates to L1210. Nature of the assay: Antitumor activity in the mice with intraperitoneal implanted L1210 lymphoid leukemia at the dose 9.2 and 14.5 mg/kg/day x 5 was determined as Survival time in days; Range is 12-16 days. In kind it is functional, Mus musculus. A digest of the protocol: (§1)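 C3D2F1/J female mice (C3H/HeJ female × DBA/2J male), groups of six to eight, average weight 25 g. Inoculated ip with 1 × 10^6 L1210 ascites cells taken from DBA/2Ha donor mice bearing 3-5 day old tumors. Compounds were dissolved in 0.154 N NaOH, neutralized with 0.154 N HCl (final 0.9% NaCl), and given ip daily for 5 days from 24 h post-implant. Median survival T/C; ILS = (T/C − 1) × 100; 30-day survivors counted.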

The test system of assay [2] is L1210. The assay can be described thus: Antitumor activity in the mice with intraperitoneal implanted L1210 lymphoid leukemia at the dose 9.2 and 14.5 mg/kg/day x 5 was determined and number of animals survived on 30 th day were reported; 0/6. In kind it is functional, Mus musculus. An outline of the steps:
as §1

Assay [3] deals with L1210. The assay can be described thus: Antitumor activity in the mice with intraperitoneal implanted L1210 lymphoid leukemia at the dose 17.7 and 27.7 mg/kg/day x 5 was determined and number of animals survived on 30 th day were reported; 0/8. In kind it is functional, Mus musculus. An outline of the steps:
(§2)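 Female C3D2F1/J mice (C3H/HeJ × DBA/2J), groups of six to eight, average weight 25 g. Each mouse got 1 × 10^6 L1210 ascites cells ip, taken from DBA/2Ha donor mice bearing 3-5 day tumors. Compound was dissolved in 0.154 N NaOH and neutralized with 0.154 N HCl (final 0.9% NaCl). Dosed ip daily ×5, starting 24 h after implant. Recorded body weight change on day 8, survival range, median survival and 30-day survivors. ILS = (T/C − 1) × 100.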

Assay [4] concerns L1210. The assay can be described thus: Antitumor activity in the mice with intraperitoneal implanted L1210 lymphoid leukemia at the dose of 9.2 and 14.5 mg/kg/day x 5 was determined as mean survival of treated group compared to untreated; 12/11. In kind it is functional, Mus musculus.
Assay [5] deals with L1210. The assay can be described thus: Antitumor activity in mice with intraperitoneal implanted L1210 lymphoid leukemia at the dose 17.7 and 27.7 mg/kg/day x 5 was determined as weight change (g/mouse) on 8th day. In kind it is functional. A digest of the protocol:
as §2

In assay [6] the test system is L1210. Nature of the assay: Antitumor activity in mice with intraperitoneal implanted L1210 lymphoid leukemia at the dose 9.2 and 14.5 mg/kg/day x 5 was determined as weight change (g/mouse) on 8th day. In kind it is functional. An outline of the steps:
as §2

The subject of assay [7] is L1210. The assay can be described thus: Antitumor activity in the mice with intraperitoneal implanted L1210 lymphoid leukemia at the dose 17.7 and 27.7 mg/kg/day x 5 was determined as percentage increase in the life span as compared with control tumor bearers. In kind it is functional, Mus musculus. A digest of the protocol:
as §2

Assay [8] has as its system L1210. Nature of the assay: Antitumor activity in the mice with intraperitoneal implanted L1210 lymphoid leukemia at the dose 9.2 and 14.5 mg/kg/day x 5 was determined as percentage increase in the life span as compared with control tumor bearers. The format is functional, Mus musculus. An outline of the steps: as §1
Assay [9] has as its system L1210. Nature of the assay: Antitumor activity in the mice with intraperitoneal implanted L1210 lymphoid leukemia at the dose 17.7 and 27.7 mg/kg/day x 5 was determined as Survival time in days; Range is 7-17 days. In kind it is functional, Mus musculus. A digest of the protocol: as §2
Assay [10] concerns L1210. Nature of the assay: Antitumor activity in the mice with intraperitoneal implanted L1210 lymphoid leukemia at the dose of 17.7 and 27.7 mg/kg/day x 5 was determined as mean survival of treated group compared to untreated; 10.5/9.5. The format is functional, Mus musculus. An outline of the steps: as §1
The test system of assay [11] is L1210. The assay can be described thus: Antitumor activity in the mice with intraperitoneal implanted L1210 lymphoid leukemia at the dose 50 mg/kg/day x 5 was determined as percentage increase in the life span as compared with control tumor bearers. Particulars: Mus musculus, L1210, ip. The format is functional. An outline of the steps:
as §1

Assay [12] deals with L1210. Nature of the assay: Antitumor activity in the mice with intraperitoneal implanted L1210 lymphoid leukemia at the dose 25 mg/kg/day x 5 was determined and number of animals survived on 30 th day were reported; 1/8. The format is functional, Mus musculus. An outline of the steps: as §2
Assay [13] concerns L1210. The assay can be described thus: Antitumor activity in mice with intraperitoneal implanted L1210 lymphoid leukemia at the dose 50 mg/kg/day x 5 was determined as weight change (g/mouse) on 8th day. The format is functional. A digest of the protocol: (§3)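 C3D2F1/J female mice (C3H/HeJ × DBA/2J), groups of six to eight, average 25 g, inoculated ip with 1 × 10^6 L1210 ascites cells taken from DBA/2Ha donor mice carrying 3-5 day tumors. Compound dissolved in 0.154 N NaOH, then neutralized with 0.154 N HCl to give 0.9% NaCl. Given ip daily for 5 consecutive days starting 24 h after implantation. Body weight change per mouse recorded on day 8.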

The subject of assay [14] is L1210. The assay can be described thus: Antitumor activity in the mice with intraperitoneal implanted L1210 lymphoid leukemia at the dose 25 mg/kg/day x 5 was determined as percentage increase in the life span as compared with control tumor bearers. In kind it is functional. Particulars: Mus musculus, L1210, ip. A digest of the protocol: as §2
In assay [15] the test system is L1210. The assay can be described thus: Antitumor activity in the mice with intraperitoneal implanted L1210 lymphoid leukemia at the dose 75 mg/kg/day x 5 was determined as percentage increase in the life span as compared with control tumor bearers. In kind it is functional. Particulars: Mus musculus, L1210, ip. A digest of the protocol: as §1
Assay [16] relates to L1210. The assay can be described thus: Antitumor activity in the mice with intraperitoneal implanted L1210 lymphoid leukemia at the dose 25 mg/kg/day x 5 was determined as Survival time in days; Range is 13- >45 days. The format is functional, Mus musculus. A digest of the protocol:
as §2

Assay [17] relates to L1210. Nature of the assay: Antitumor activity in the mice with intraperitoneal implanted L1210 lymphoid leukemia at the dose of 25 mg/kg/day x 5 was determined as mean survival of treated group compared to untreated; 17.5/9.5. In kind it is functional, Mus musculus. A digest of the protocol: as §1
Assay [18] has as its system L1210. Nature of the assay: Antitumor activity in the mice with intraperitoneal implanted L1210 lymphoid leukemia at the dose 50 mg/kg/day x 5 was determined as Survival time in days; Range is 14-24 days. The format is functional, Mus musculus. A digest of the protocol:
as §2

Assay [19] concerns L1210. The assay can be described thus: In Vitro evaluation for the antiproliferative activity by observing the growth inhibition of L1210 lymphoid leukemia cells in culture at 72 hour. The format is functional, Mus musculus. An outline of the steps:
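Growth of L1210 lymphoid leukemia cells in culture measured by Trypan blue exclusion of viable cells after 72 h of drug exposure. ED50 is the concentration giving 50% growth inhibition. In some runs the compound was first preincubated in medium at 37 °C for 24 or 48 h before the assay.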

In assay [20] the test system is L1210. The assay can be described thus: Antitumor activity in mice with intraperitoneal implanted L1210 lymphoid leukemia at the dose 75 mg/kg/day x 5 was determined as weight change (g/mouse) on 8th day. The format is functional. An outline of the steps:
as §3

The test system of assay [21] is L1210. The assay can be described thus: Antitumor activity in the mice with intraperitoneal implanted L1210 lymphoid leukemia at the dose of 75 mg/kg/day x 5 was determined as mean survival of treated group compared to untreated; 18/9.5. The format is functional, Mus musculus.
For assay [22], the system named is L1210. Nature of the assay: Antitumor activity in mice with intraperitoneal implanted L1210 lymphoid leukemia at the dose 25 mg/kg/day x 5 was determined as weight change (g/mouse) on 8th day. The format is functional. An outline of the steps:
as §3

The test system of assay [23] is L1210. Nature of the assay: Antitumor activity in the mice with intraperitoneal implanted L1210 lymphoid leukemia at the dose 75 mg/kg/day x 5 was determined and number of animals survived on 30 th day were reported; 1/8. The format is functional, Mus musculus. A digest of the protocol:
as §1

The subject of assay [24] is L1210. The assay can be described thus: Antitumor activity in the mice with intraperitoneal implanted L1210 lymphoid leukemia at the dose of 50 mg/kg/day x 5 was determined as mean survival of treated group compared to untreated; 20.5/8. In kind it is functional, Mus musculus.
Assay [25] concerns L1210. The assay can be described thus: Antitumor activity in the mice with intraperitoneal implanted L1210 lymphoid leukemia at the dose 75 mg/kg/day x 5 was determined as Survival time in days; Range is 15-37 days. The format is functional, Mus musculus. A digest of the protocol: as §1
Assay [26] has as its system L1210. The assay can be described thus: Antitumor activity in the mice with intraperitoneal implanted L1210 lymphoid leukemia at the dose 50 mg/kg/day x 5 was determined and number of animals survived on 30 th day were reported; 0/8. In kind it is functional, Mus musculus. An outline of the steps:
as §2

The structures appear in SMILES notation.

In the case of `C[C@]12CCC(=O)C=C1CC[C@H]1[C@@H]3CC[C@](O)(C(=O)CO)[C@@]3(C)C[C@H](O)[C@@]12F.Nc1ccn([C@@H]2O[C@H](CO)[C@@H](O)[C@@H]2O)c(=O)n1`, the results for the Survival time in the assay with L1210 [1] and with L1210 [9] were 12 days and 7 days, respectively. Moreover, the Survivors with L1210 [2] and with L1210 [3] was 0 in each case. Further, the T/C came out at 12 in the assay on L1210 [4] and 10.5 in the assay with L1210 [10]. Further, the values for the Weight change with L1210 [5] and in the assay with L1210 [6] were -3.48 g mouse-1 and -4.47 g mouse-1, respectively. The ILS in the assay with L1210 [7] was determined as 11%; with L1210 [8], 9%.

`C[C@H]1C[C@@H]2[C@H]([C@@H](O)C[C@@]3(C)[C@H]2CC[C@]3(O)C(=O)COP(=O)(O)OC[C@H]2O[C@@H](n3ccc(N)nc3=O)[C@@H](O)[C@@H]2O)[C@@]2(C)C=CC(=O)C=C12` yielded an ILS at 50 mg/kg/day in the assay on L1210 [11] of 156%. The Survivors was found to be 1 with L1210 [12], 1 with L1210 [23] and 0 with L1210 [26]. Moreover, the Weight change in the assay on L1210 [13] was -1.08 g mouse-1; in the assay on L1210 [20], -1.07 g mouse-1; with L1210 [22], 2 g mouse-1. Further, in the assay with L1210 [14], the ILS at 25 mg/kg/day was found to be 84%. In the assay with L1210 [15], the ILS at 75 mg/kg/day amounted to 90%. Moreover, the results for the Survival time in the assay with L1210 [16], in the assay on L1210 [18] and in the assay on L1210 [25] were 13 days, 14 days and 15 days, respectively. Besides, the T/C in the assay on L1210 [17] is 17.5; in the assay on L1210 [21], 18; in the assay on L1210 [24], 20.5. In the assay with L1210 [19], the “ED 50” value is 450 nM.

The term ILS denotes how much longer treated animals lived than controls. The low end stands for a small benefit in survival, the high end for a large benefit in survival.
